The results in this text go back to ChEMBL document CHEMBL2380302, “Synthesis of 3-O-propargylated betulinic acid and its 1,2,3-triazoles as potential apoptotic agents” (Eur J Med Chem, 2013).

Common to all, as to format: functional
The subject of experiment [1] is HCT-15. As to the kind of experiment: Cytotoxicity against human HCT15 cells at 1 uM after 48 hrs by SRB assay. The conditions noted are these: HCT-15, 48 h, read-out: GI.
For experiment [2], the system named is HEp-2. As to the kind of experiment: Cytotoxicity against human Hep2 cells at 1 uM after 48 hrs by SRB assay. The conditions noted are these: HEp-2, 48 h, read-out: GI.
In experiment [3] the test system is HL-60. Put plainly: Cytotoxicity against human HL60 cells at 20 uM after 48 hrs by SRB assay. The settings on record: HL-60, 48 h, read-out: GI. A digest of the protocol: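 HL-60 suspension cells in RPMI-1640/MEM with 10% FCS at 37 °C in 5% CO2 were plated in 96 wells and exposed to compound for 48 h. Cells were fixed with 80% TCA and pelleted at 1500 rpm for 15 min. Staining used 0.4% SRB in 1% acetic acid for 30 min; dye was dissolved in 10 mM Tris base and OD read at 570/620 nm.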
(Sulforhodamine B stains cellular protein and so reports cell mass.)

Experiment [4] relates to DU-145. As to the kind of experiment: Cytotoxicity against human DU145 cells at 20 uM after 48 hrs by SRB assay. The conditions noted are these: DU-145, 48 h, read-out: GI. Summed up:
(§1)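 Cells grown in RPMI-1640/MEM with 10% FCS and penicillin/streptomycin at 37 °C in 5% CO2. They adhered overnight in 96-well plates and were exposed to compound for 48 h. Cells were then fixed with ice-cold 50% TCA for 60 min and stained with 0.4% SRB in 1% acetic acid for 30 min. Dye was solubilised in 10 mM Tris base and OD read at 570 nm (reference 620 nm).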

Experiment [5] concerns HCT-15. As to the kind of experiment: Cytotoxicity against human HCT15 cells at 20 uM after 48 hrs by SRB assay. The settings on record: HCT-15, 48 h, read-out: GI. Summed up: as §1
In experiment [6] the test system is A549. Put plainly: Cytotoxicity against human A549 cells at 20 uM after 48 hrs by SRB assay. The settings on record: A549, 48 h, read-out: GI. Summed up:
as §1

In experiment [7] the test system is PC-3. As to the kind of experiment: Cytotoxicity against human PC3 cells at 20 uM after 48 hrs by SRB assay. The conditions noted are these: PC-3, 48 h, read-out: GI. Summed up:
as §1

Experiment [8] has as its system THP-1. As to the kind of experiment: Cytotoxicity against human THP1 cells at 20 uM after 48 hrs by SRB assay. The conditions noted are these: THP-1, 48 h, read-out: GI. Summed up: as §1
The subject of experiment [9] is SF-295. Put plainly: Cytotoxicity against human SF295 cells at 20 uM after 48 hrs by SRB assay. The settings on record: SF-295, 48 h, read-out: GI. Summed up: as §1

Structures are written as SMILES.

With `CO[C@@]12[C@H](COC(N)=O)C3=C(C(=O)C(C)=C(N)C3=O)N1C[C@@H]1N[C@@H]12` [MITOMYCIN], the inhibition of growth at 1 µM in experiment [1] was 76%; in experiment [2], 68%.
On to `O=c1[nH]cc(F)c(=O)[nH]1` [FLUOROURACIL], for which the inhibition of growth at 20 µM was 89% in [3]; 72% in experiment [4]; 72% in [5]; 75% in experiment [6]; 64% in experiment [7]; 83% in [8]. Also, the inhibition of growth at 20 µM in experiment [9] came out at 73%.
